SMILES strings stand for the structures. The source made the active and inactive calls. No cut-off for these calls is given here. Bounds are passed on as bounds.

As usually defined, the ED50 is the dose that gives a 50% effect, or the effect in half of the subjects.

The first data set concerns Mus musculus. The data set is described as follows: Neuroleptic activity in mouse assessed as suppression of conditioned avoidance behavior by measuring mean correct responses level at 10 mg/kg, ip administered 4 hrs prior to electric shock challenge. To be noted: route intraperitoneal. The data set is classed as functional. The method in brief:
(§1)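 After 20 s a solenoid pushed each mouse back onto the grid, leaving 5 s to return and avoid the next shock. Trained mice reaching 90–100% correct avoidance (3–5 per group) received 10 mg/kg ip. Twenty trials were run before dosing and at intervals after. Percent correct avoidance per animal was averaged per group.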
Regarding `O=C(O)/C=C/C(=O)O.O=C(c1ccc(F)cc1)C1CCN(CCCN2c3ccccc3Sc3ccc(C(F)(F)F)cc32)CC1` [DUOPERONE FUMARATE], the Activity came out at 80%.

Consider `CC(=O)c1ccc2c(c1)N(CCCN1CCC(C(=O)c3ccc(F)cc3)CC1)c1ccccc1S2.O.O=C(O)/C=C/C(=O)O`, for which the Activity is 43%.

The subject of another data set is Mus musculus. The data set is described as follows: Toxicity in ICR-DUB mouse assessed as grooming at 50 mg/kg, ip measured during first 24 hrs. The data set is classed as organism-based. To be noted: in vivo. Further details: dose 50 mg/kg, route intraperitoneal.
Take `O=C(O)/C=C/C(=O)O.O=C(c1ccc(F)cc1)C1CCN(CCCN2c3ccccc3Sc3ccc(C(F)(F)F)cc32)CC1` [DUOPERONE FUMARATE]: the Activity entry is reported as “Toxic”.

The test system of a further data set is Mus musculus. The data set is described as follows: Neuroleptic activity in ip dosed ICR-DUB mouse assessed as survival administered 2 days prior to d-amphetamine challenge measured after 24 hrs. The format is functional.
Details: not given
Take `O=C(O)/C=C/C(=O)O.O=C(c1ccc(F)cc1)C1CCN(CCCN2c3ccccc3Sc3ccc(C(F)(F)F)cc32)CC1` [DUOPERONE FUMARATE]: the ED50 is 4.7 mg/kg.

`CC(=O)c1ccc2c(c1)N(CCCN1CCC(C(=O)c3ccc(F)cc3)CC1)c1ccccc1S2.O.O=C(O)/C=C/C(=O)O`: the median effective dose (ED50) was determined as 22.5 mg/kg.

The test system of the next data set is Mus musculus. The data set is described as follows: Neuroleptic activity in ip dosed ICR-DUB mouse assessed as survival administered 5 days prior to d-amphetamine challenge measured after 24 hrs.
Details: not given
The format is functional.
With `O=C(O)/C=C/C(=O)O.O=C(c1ccc(F)cc1)C1CCN(CCCN2c3ccccc3Sc3ccc(C(F)(F)F)cc32)CC1` [DUOPERONE FUMARATE], the median effective dose (ED50) amounted to 28.4 mg/kg.

In the case of `CC(=O)c1ccc2c(c1)N(CCCN1CCC(C(=O)c3ccc(F)cc3)CC1)c1ccccc1S2.O.O=C(O)/C=C/C(=O)O`, the median effective dose (ED50) turned out to be 60 mg/kg.

A further data set relates to Mus musculus. The data set is described as follows: Neuroleptic activity in mouse assessed as suppression of conditioned avoidance behavior by measuring mean correct responses level at 10 mg/kg, ip administered 2 days prior to electric shock challenge. The format is functional. To be noted: route intraperitoneal. The method in brief:
as §1
As for `O=C(O)/C=C/C(=O)O.O=C(c1ccc(F)cc1)C1CCN(CCCN2c3ccccc3Sc3ccc(C(F)(F)F)cc32)CC1` [DUOPERONE FUMARATE], the Activity turned out to be 58%.

Take `CC(=O)c1ccc2c(c1)N(CCCN1CCC(C(=O)c3ccc(F)cc3)CC1)c1ccccc1S2.O.O=C(O)/C=C/C(=O)O`: the Activity came to 95%.

The subject of the next data set is Mus musculus. The data set is described as follows: Toxicity in ICR-DUB mouse assessed as grooming at 50 mg/kg, ip. To be noted: in vivo. The format is organism-based. Further details: dose 50 mg/kg, route intraperitoneal.
Regarding `O=C(O)/C=C/C(=O)O.O=C(c1ccc(F)cc1)C1CCN(CCCN2c3ccccc3Sc3ccc(C(F)(F)F)cc32)CC1` [DUOPERONE FUMARATE], the Activity entry is recorded as “Non-toxic”.

In a further data set the test system is Mus musculus. The data set is described as follows: Neuroleptic activity in mouse assessed as suppression of conditioned avoidance behavior by measuring mean correct responses level at 10 mg/kg, ip administered 1 hr prior to electric shock challenge. The format is functional. To be noted: route intraperitoneal. Put shortly:
as §1
For `O=C(O)/C=C/C(=O)O.O=C(c1ccc(F)cc1)C1CCN(CCCN2c3ccccc3Sc3ccc(C(F)(F)F)cc32)CC1` [DUOPERONE FUMARATE], the Activity is given as 98%.

For `CC(=O)c1ccc2c(c1)N(CCCN1CCC(C(=O)c3ccc(F)cc3)CC1)c1ccccc1S2.O.O=C(O)/C=C/C(=O)O`, the Activity is given as 73%.

The next data set concerns Mus musculus. The data set is described as follows: Neuroleptic activity in ip dosed ICR-DUB mouse assessed as survival administered 3 days prior to d-amphetamine challenge measured after 24 hrs. The format is functional.
Details: not given
For `O=C(O)/C=C/C(=O)O.O=C(c1ccc(F)cc1)C1CCN(CCCN2c3ccccc3Sc3ccc(C(F)(F)F)cc32)CC1` [DUOPERONE FUMARATE], the ED50 worked out at 15.2 mg/kg.

Take `CC(=O)c1ccc2c(c1)N(CCCN1CCC(C(=O)c3ccc(F)cc3)CC1)c1ccccc1S2.O.O=C(O)/C=C/C(=O)O`: the ED50 was determined as 17.5 mg/kg.

The test system of another data set is Mus musculus. The data set is described as follows: Neuroleptic activity in mouse assessed as suppression of conditioned avoidance behavior by measuring mean correct responses level at 10 mg/kg, ip administered 4 days prior to electric shock challenge. As to conditions: route intraperitoneal. The data set is classed as functional. Put shortly:
as §1
With `O=C(O)/C=C/C(=O)O.O=C(c1ccc(F)cc1)C1CCN(CCCN2c3ccccc3Sc3ccc(C(F)(F)F)cc32)CC1` [DUOPERONE FUMARATE], the Activity is listed as 95%.

The next data set deals with Mus musculus. The data set is described as follows: Toxicity in ICR-DUB mouse assessed as mild sedation at 50 mg/kg, ip measured for 6 days. The data set is classed as organism-based. Also noted: dose 50 mg/kg, route intraperitoneal. As to conditions: in vivo, 144 h.
For the compound `O=C(O)/C=C/C(=O)O.O=C(c1ccc(F)cc1)C1CCN(CCCN2c3ccccc3Sc3ccc(C(F)(F)F)cc32)CC1` [DUOPERONE FUMARATE], the Activity result is recorded as “Toxic”.

The next data set has as its system Mus musculus. The data set is described as follows: Neuroleptic activity in mouse assessed as suppression of conditioned avoidance behavior by measuring mean correct responses level at 10 mg/kg, ip administered 1 day prior to electric shock challenge. The format is functional. As to conditions: route intraperitoneal. Put shortly: as §1
For `O=C(O)/C=C/C(=O)O.O=C(c1ccc(F)cc1)C1CCN(CCCN2c3ccccc3Sc3ccc(C(F)(F)F)cc32)CC1` [DUOPERONE FUMARATE], the Activity is listed as 58%.

Regarding `CC(=O)c1ccc2c(c1)N(CCCN1CCC(C(=O)c3ccc(F)cc3)CC1)c1ccccc1S2.O.O=C(O)/C=C/C(=O)O`, the Activity was 55%.

Another data set relates to Mus musculus. The data set is described as follows: Neuroleptic activity in mouse assessed as suppression of conditioned avoidance behavior by measuring mean correct responses level at 10 mg/kg, ip administered 8 hrs prior to electric shock challenge. The data set is classed as functional. To be noted: route intraperitoneal. Put shortly:
as §1
Regarding `O=C(O)/C=C/C(=O)O.O=C(c1ccc(F)cc1)C1CCN(CCCN2c3ccccc3Sc3ccc(C(F)(F)F)cc32)CC1` [DUOPERONE FUMARATE], the Activity came out at 45%.

Turning to `CC(=O)c1ccc2c(c1)N(CCCN1CCC(C(=O)c3ccc(F)cc3)CC1)c1ccccc1S2.O.O=C(O)/C=C/C(=O)O`, the Activity was found to be 55%.

Another data set has as its system Mus musculus. The data set is described as follows: Neuroleptic activity in ip dosed ICR-DUB mouse assessed as survival administered 4 days prior to d-amphetamine challenge measured after 24 hrs. The data set is classed as functional.
Details: not given
On to `O=C(O)/C=C/C(=O)O.O=C(c1ccc(F)cc1)C1CCN(CCCN2c3ccccc3Sc3ccc(C(F)(F)F)cc32)CC1` [DUOPERONE FUMARATE], for which the median effective dose (ED50) stood at 27 mg/kg.

As for `CC(=O)c1ccc2c(c1)N(CCCN1CCC(C(=O)c3ccc(F)cc3)CC1)c1ccccc1S2.O.O=C(O)/C=C/C(=O)O`, the 50% effective dose (ED50) is more than 64 mg/kg.

A further data set has as its system Mus musculus. The data set is described as follows: Toxicity in ICR-DUB mouse assessed as body weight loss at 50 mg/kg, ip. Further details: dose 50 mg/kg, route intraperitoneal. The data set is classed as organism-based. To be noted: in vivo.
`O=C(O)/C=C/C(=O)O.O=C(c1ccc(F)cc1)C1CCN(CCCN2c3ccccc3Sc3ccc(C(F)(F)F)cc32)CC1` [DUOPERONE FUMARATE]: the Activity entry is reported as “Non-toxic”.

In the next data set the test system is Mus musculus. The data set is described as follows: Neuroleptic activity in ip dosed ICR-DUB mouse assessed as survival administered 7 days prior to d-amphetamine challenge measured after 24 hrs. The data set is classed as functional.
Details: not given
For `O=C(O)/C=C/C(=O)O.O=C(c1ccc(F)cc1)C1CCN(CCCN2c3ccccc3Sc3ccc(C(F)(F)F)cc32)CC1` [DUOPERONE FUMARATE], the median effective dose (ED50) was 45.5 mg/kg.

Take `CC(=O)c1ccc2c(c1)N(CCCN1CCC(C(=O)c3ccc(F)cc3)CC1)c1ccccc1S2.O.O=C(O)/C=C/C(=O)O`: the ED50 result was “inactive”.

The next data set relates to Mus musculus. The data set is described as follows: Neuroleptic activity in mouse assessed as suppression of conditioned avoidance behavior by measuring mean correct responses level at 10 mg/kg, ip administered immediately prior to electric shock challenge. The format is functional. As to conditions: route intraperitoneal. Put shortly:
as §1
Consider `O=C(O)/C=C/C(=O)O.O=C(c1ccc(F)cc1)C1CCN(CCCN2c3ccccc3Sc3ccc(C(F)(F)F)cc32)CC1` [DUOPERONE FUMARATE], for which the Activity amounted to 92%.

Turning to `CC(=O)c1ccc2c(c1)N(CCCN1CCC(C(=O)c3ccc(F)cc3)CC1)c1ccccc1S2.O.O=C(O)/C=C/C(=O)O`, the Activity is 95%.

Another data set has as its system Mus musculus. The data set is described as follows: Neuroleptic activity in mouse assessed as suppression of conditioned avoidance behavior by measuring mean correct responses level at 10 mg/kg, ip administered 3 days prior to electric shock challenge. The format is functional. As to conditions: route intraperitoneal. Put shortly:
as §1
Turning to `O=C(O)/C=C/C(=O)O.O=C(c1ccc(F)cc1)C1CCN(CCCN2c3ccccc3Sc3ccc(C(F)(F)F)cc32)CC1` [DUOPERONE FUMARATE], the Activity is reported as 58%.

With `CC(=O)c1ccc2c(c1)N(CCCN1CCC(C(=O)c3ccc(F)cc3)CC1)c1ccccc1S2.O.O=C(O)/C=C/C(=O)O`, the Activity amounted to 100%.

A further data set relates to Mus musculus. The data set is described as follows: Toxicity in ICR-DUB mouse assessed as CNS depression at 50 mg/kg, ip measured for 24 hrs. The format is organism-based. Also noted: dose 50 mg/kg, route intraperitoneal. To be noted: in vivo.
With `O=C(O)/C=C/C(=O)O.O=C(c1ccc(F)cc1)C1CCN(CCCN2c3ccccc3Sc3ccc(C(F)(F)F)cc32)CC1` [DUOPERONE FUMARATE], the Activity result is given as “Toxic”.

The subject of the next data set is Mus musculus. The data set is described as follows: Neuroleptic activity in mouse assessed as suppression of conditioned avoidance behavior by measuring mean correct responses level at 10 mg/kg, ip administered 2 hrs prior to electric shock challenge. The data set is classed as functional. To be noted: route intraperitoneal. The method in brief: as §1
Consider `O=C(O)/C=C/C(=O)O.O=C(c1ccc(F)cc1)C1CCN(CCCN2c3ccccc3Sc3ccc(C(F)(F)F)cc32)CC1` [DUOPERONE FUMARATE], for which the Activity is on record as 88%.

Regarding `CC(=O)c1ccc2c(c1)N(CCCN1CCC(C(=O)c3ccc(F)cc3)CC1)c1ccccc1S2.O.O=C(O)/C=C/C(=O)O`, the Activity was 61%.

The subject of another data set is Mus musculus. The data set is described as follows: Neuroleptic activity in ip dosed ICR-DUB mouse assessed as survival administered 6 days prior to d-amphetamine challenge measured after 24 hrs.
Details: not given
The data set is classed as functional.
Consider `O=C(O)/C=C/C(=O)O.O=C(c1ccc(F)cc1)C1CCN(CCCN2c3ccccc3Sc3ccc(C(F)(F)F)cc32)CC1` [DUOPERONE FUMARATE], for which the 50% effective dose (ED50) was 26.5 mg/kg.

(Values after ChEMBL document CHEMBL3244169, “(1-(3-(Phenothiazin-10-yl)propyl)-4-piperidinyl)phenylmethanones, a novel class of long-acting neuroleptic agents” (J Med Chem, 1978).)
